{"source": "paper PMC3033481", "about": "(Journal of the American Chemical Society, 2011)", "key": {"[1]": {"test_system": "BrdU+ cells in the hippocampal dentate gyrus", "assay": "In vivo neurogenesis", "set-up": "species or system C57BL/J6 mice", "settings": "for proneurogenic activity (BrdU+ cells in dentate gyrus), in words: 10 μM solution infused ICV, 12 μL/day, 7 days, live mice", "method_in_brief": "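Adult (12-week-old) wild-type C57BL/J6 mice, 4 per compound. Test compound solutions (10–0.01 μM) delivered by osmotic minipump into the left lateral ventricle at 12 μL/day for 7 days; the vehicle was artificial CSF. BrdU+ cells counted in SGZ/dentate gyrus of the contralateral hemisphere, every fifth 40 μm section, normalized to dentate volume. Mean ± SEM.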"}, "hERG channel": {"biological_target": "hERG channel (Homo sapiens, UniProt Q12809)", "sequence (Q12809 whole entry)": "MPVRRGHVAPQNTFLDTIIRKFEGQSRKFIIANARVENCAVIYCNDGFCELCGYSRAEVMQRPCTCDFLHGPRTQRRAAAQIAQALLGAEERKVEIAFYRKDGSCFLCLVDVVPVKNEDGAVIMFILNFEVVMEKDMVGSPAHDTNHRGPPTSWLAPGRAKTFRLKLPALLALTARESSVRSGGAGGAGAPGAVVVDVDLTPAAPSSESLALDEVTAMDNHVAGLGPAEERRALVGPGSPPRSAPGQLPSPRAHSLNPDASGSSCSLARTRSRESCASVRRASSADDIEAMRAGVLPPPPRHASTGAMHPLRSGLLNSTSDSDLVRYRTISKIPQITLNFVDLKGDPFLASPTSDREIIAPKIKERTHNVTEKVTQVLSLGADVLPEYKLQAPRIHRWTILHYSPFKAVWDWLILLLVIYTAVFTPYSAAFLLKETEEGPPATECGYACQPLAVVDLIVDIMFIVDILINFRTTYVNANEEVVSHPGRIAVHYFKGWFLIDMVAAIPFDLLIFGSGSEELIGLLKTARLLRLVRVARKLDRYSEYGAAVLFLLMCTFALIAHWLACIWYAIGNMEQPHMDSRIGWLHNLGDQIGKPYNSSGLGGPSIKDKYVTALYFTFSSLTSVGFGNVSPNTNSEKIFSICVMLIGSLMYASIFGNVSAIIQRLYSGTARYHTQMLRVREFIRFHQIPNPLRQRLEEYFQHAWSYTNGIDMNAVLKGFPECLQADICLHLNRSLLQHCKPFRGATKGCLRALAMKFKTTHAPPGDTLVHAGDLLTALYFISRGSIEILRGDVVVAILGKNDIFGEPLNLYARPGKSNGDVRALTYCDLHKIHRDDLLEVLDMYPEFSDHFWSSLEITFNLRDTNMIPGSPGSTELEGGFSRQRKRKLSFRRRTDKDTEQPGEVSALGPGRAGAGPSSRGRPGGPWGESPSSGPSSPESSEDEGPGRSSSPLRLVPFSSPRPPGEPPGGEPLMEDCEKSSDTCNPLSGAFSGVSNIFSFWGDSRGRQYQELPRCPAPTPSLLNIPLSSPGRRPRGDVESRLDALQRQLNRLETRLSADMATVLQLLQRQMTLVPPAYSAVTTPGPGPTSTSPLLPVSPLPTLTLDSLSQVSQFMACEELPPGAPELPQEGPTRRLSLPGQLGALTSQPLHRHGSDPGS"}, "[2]": {"test_system": "BrdU+ cells in the hippocampal dentate gyrus", "settings": "cited from earlier work"}, "histamine H2 receptor": {"biological_target": "histamine H2 receptor (Homo sapiens, UniProt P25021)", "sequence (P25021 whole entry)": "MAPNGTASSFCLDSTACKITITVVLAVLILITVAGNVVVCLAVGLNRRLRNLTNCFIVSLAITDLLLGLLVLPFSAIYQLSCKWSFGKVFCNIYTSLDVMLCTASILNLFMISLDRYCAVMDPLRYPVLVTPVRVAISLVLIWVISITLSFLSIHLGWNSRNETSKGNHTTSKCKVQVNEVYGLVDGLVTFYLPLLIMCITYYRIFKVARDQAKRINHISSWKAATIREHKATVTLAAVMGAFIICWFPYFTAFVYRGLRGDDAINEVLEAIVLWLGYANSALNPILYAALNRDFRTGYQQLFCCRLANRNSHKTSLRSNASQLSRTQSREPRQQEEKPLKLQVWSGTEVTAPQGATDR", "assay": "Histamine H2 competition binding assay", "settings": "for Histamine H2 binding (% displacement @ 10 μM): displacement of [125I]aminopotentidine (0.1 nM) with 10 μM drug"}, "[3]": {"test_system": "dentate gyrus in mice deficient in the npas3 gene", "settings": "cited from earlier work"}, "neurogenesis": {"test_system": "neurogenesis", "settings": "cited from earlier work"}, "[4]": {"settings": "mouse, in vivo, cited from earlier work"}, "neural precursor cells": {"test_system": "neural precursor cells", "settings": "time-course experiments; cited from earlier work"}, "HeLa cells": {"test_system": "HeLa cells", "assay": "Cell viability assay", "type": "cell-based"}, "[5]": {"test_system": "neurogenesis in the dentate gyrus", "settings": "rats, cited from earlier work"}, "[6]": {"test_system": "embryonic, weaning or adult mice", "settings": "mouse, in vivo; cited from earlier work"}}, "note": "“Also recorded” adds a separate entry of the source."}
{"smiles": "OC(CNc1ccccc1)Cn1c2ccc(Cl)cc2c2cc(Cl)ccc21", "note": "(centres unmarked) [Compound 1]", "values": [{"measurement": "proneurogenic activity (BrdU+ cells in dentate gyrus), in words", "setting": "[1]", "result": "did not appear active"}]}
{"smiles": "OC(CNc1ccccc1)Cn1c2ccccc2c2ccccc21", "note": "(centres unmarked) [Compound 2]", "values": [{"measurement": "proneurogenic activity (BrdU+ cells in dentate gyrus), in words", "setting": "[1]", "result": "did not appear active"}]}
{"smiles": "CCOc1ccc(NCC(O)Cn2c3ccc(Br)cc3c3cc(Br)ccc32)cc1", "note": "(centres unmarked) [Compound 4-OEt]", "values": [{"measurement": "proneurogenic activity (BrdU+ cells in dentate gyrus), in words", "setting": "[1]", "result": "highly active"}]}
{"smiles": "COc1cccc(NCC(O)Cn2c3ccc(Br)cc3c3cc(Br)ccc32)c1", "note": "(centres unmarked) [Compound 7]", "values": [{"measurement": "proneurogenic activity (BrdU+ cells in dentate gyrus), in words", "setting": "[1]", "result": "well tolerated; also recorded: little effect on activity"}, {"measurement": "difference in activity between the two enantiomers", "setting": "[1]; enantiomeric pairs tested, same enantiomer more active in all three cases", "result": "significant difference in activity"}]}
{"smiles": "COc1ccc(NCC(O)Cn2c3ccc(Br)cc3c3cc(Br)ccc32)cc1", "note": "(centres unmarked) [Compound 8]", "values": [{"measurement": "proneurogenic activity (BrdU+ cells in dentate gyrus), in words", "setting": "[1]", "result": "well tolerated; also recorded: highly active"}]}
{"smiles": "OC(CNc1ccccc1)Cn1c2ccc(Cl)cc2c2cc(Cl)ccc21", "note": "(centres unmarked) [Compound 17]", "values": [{"measurement": "proneurogenic activity (BrdU+ cells in dentate gyrus), in words", "setting": "[1]", "result": "little activity"}]}
{"smiles": "CCOc1cccc(NCC(O)Cn2c3ccc(Br)cc3c3cc(Br)ccc32)c1", "note": "(centres unmarked) [Compound 21]", "values": [{"measurement": "proneurogenic activity (BrdU+ cells in dentate gyrus), in words", "setting": "[1]", "result": "essentially abrogated activity"}]}
{"smiles": "[N-]=[N+]=Nc1cccc(NCC(O)Cn2c3ccc(Br)cc3c3cc(Br)ccc32)c1", "note": "(centres unmarked) [Compound 22]", "values": [{"measurement": "proneurogenic activity (BrdU+ cells in dentate gyrus), in words", "setting": "[1]", "result": "substantially decreased activity"}]}
{"smiles": "[N-]=[N+]=Nc1ccc(NCC(O)Cn2c3ccc(Br)cc3c3cc(Br)ccc32)cc1", "note": "(centres unmarked) [Compound 23]", "values": [{"measurement": "proneurogenic activity (BrdU+ cells in dentate gyrus), in words", "setting": "[1]", "result": "highly active"}]}
{"smiles": "FC(CNc1ccccc1)Cn1c2ccc(Br)cc2c2cc(Br)ccc21", "note": "(centres unmarked) [Compound 52]", "values": [{"measurement": "proneurogenic activity (BrdU+ cells in dentate gyrus), in words", "setting": "[1]", "result": "gains little from fluorination"}]}
{"smiles": "COc1ccc(NCC(F)Cn2c3ccc(Br)cc3c3cc(Br)ccc32)cc1", "note": "(centres unmarked) [Compound 54]", "values": [{"measurement": "proneurogenic activity (BrdU+ cells in dentate gyrus), in words", "setting": "[1]", "result": "improved by fluorination"}]}
{"smiles": "OC(CNc1ccccc1)Cn1c2ccc(Br)cc2c2cc(Br)ccc21", "note": "(centres unmarked) [Compound P7C3]", "values": [{"measurement": "hERG binding (% displacement @ 10 μM)", "setting": "hERG channel", "result": 92, "unit": "% displacement"}, {"measurement": "neurogenesis activity, 1 μM solution", "setting": "[2]; 1 μM solution infused ICV, 12 μL/day for 7 days", "result": "maintains activity"}, {"measurement": "number of BrdU+ cells relative to mice treated with vehicle alone", "setting": "[2]; 10 μM ICV, 7 days, vehicle artificial CSF, similar number as FGF-2", "result": "approximately twice"}, {"measurement": "Histamine H2 binding, in words", "setting": "histamine H2 receptor; 10 μM drug", "result": "modest binding"}, {"measurement": "Histamine H2 binding (% displacement @ 10 μM)", "setting": "histamine H2 receptor", "result": 63, "unit": "% displacement"}, {"measurement": "structure and function of the dentate gyrus", "setting": "[3]", "result": "repair the structure and function of the dentate gyrus"}, {"measurement": "neurogenesis activity, oral dose 1 mg/kg", "setting": "neurogenesis; oral dose 1 mg/kg", "result": "measurable activity"}, {"measurement": "neurogenesis activity, oral dose 5 mg/kg", "setting": "neurogenesis; oral dose of 5 mg/kg", "result": "maximal neurogenesis activity"}, {"measurement": "AUC brain: AUC plasma ratio", "setting": "[4]; po", "result": 3.7}, {"measurement": "oral availability, in words", "setting": "[4]", "result": "orally available"}, {"measurement": "proliferation of neural precursor cells", "setting": "neural precursor cells", "result": "does not stimulate proliferation"}, {"measurement": "Half life in cell culture, Mouse hepatocytes", "setting": "mouse hepatocytes", "result": ">4", "unit": "h"}, {"measurement": "GI50", "setting": "HeLa cells", "result": 5.1, "unit": "µM"}, {"measurement": "Half life in cell culture, Human hepatocytes", "setting": "human hepatocytes", "result": ">4", "unit": "h"}, {"measurement": "cognitive capacity", "setting": "[5]; as a function of terminal aging", "result": "preserved cognitive capacity"}, {"measurement": "neurogenesis in the dentate gyrus", "setting": "[5]; terminal aging", "result": "enhanced neurogenesis in the dentate gyrus"}, {"measurement": "neuron cell death", "setting": "[5]; terminal aging", "result": "impeded neuron cell death"}, {"measurement": "toxicity to mice", "setting": "[6]", "result": "not toxic"}]}
{"smiles": "Cc1ccc2c(c1)c1c(n2CCc2ccc(C)nc2)CCN(C)C1", "note": "[dimebon, reference compound]", "values": [{"measurement": "Histamine H2 binding (% displacement @ 10 μM)", "setting": "histamine H2 receptor", "result": 99, "unit": "% displacement"}, {"measurement": "proneurogenic activity (BrdU+ cells in dentate gyrus), in words", "setting": "[1]", "result": "active in our neurogenesis assay, but substantially less so than P7C3"}]}
